High-throughput results: PubChem, several laboratories
An excerpt weighted towards active compounds, which were near 4.2% of everything screened.
CTSL1 counter-1: cathepsin L1 inhibition, PFM18AAP counter-screen; recombinant F. hepatica cathepsin L1, Z-Leu-Arg-MCA fluorescence; inhibition, % at 5.96 µM; actives 0.49% (n = 300,000);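 active = inhibition above the mean of all tested compounds plus 3 SD, set per screening campaign, cut at about 17% in these data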;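 note: 0% = plate median of test compound wells and 100% = 1 µM Z-Phe-Ala-diazomethylketone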
HDAC3 inhib: human HDAC3 inhibition; AID 2718; inhibition, % at 8.3 µM; recombinant HDAC3, fluorogenic peptide/trypsin coupled, fluorescence; O15379; actives 0.15% (n = 320,000); in the data active = inhibition above about 26%, passing the limit was not always enough
PfM18AAP inh-1: blocks P. falciparum M18 aspartyl aminopeptidase | inhibition, % at 7.35 µM | recombinant PfM18AAP, H-Glu-NHMec fluorogenic cleavage | actives 1.2% (n = 290,000);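 active = inhibition above the campaign mean inhibition over all tested compounds plus 3 SD, cut at about 28% in these data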;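 note: 0% = plate median of test compound wells and 100% = 2 mM ZnCl2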
AHR act: activators of human aryl hydrocarbon receptor; P35869; AHR-responsive luciferase reporter cells, luminescence; activation, % at 5 µM; actives 2.5% (n = 320,000); AID 2796; in the data active = activation above about 47%;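 note: 0% = vehicle wells and 100% = reference agonist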
SENP1 FRET inh: inhibitors of human SENP1 SUMO protease catalytic domain | recombinant SENP1 catalytic domain, CyPet-SUMO1-YPet FRET cleavage | Q9P0U3 | actives 0.21% (n = 360,000) | inhibition, % at 10 µM;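 active = inhibition at least 30% at 10 µM, raw YFP signal under a set limit, fluorescence ratio 0.5 to 1.5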;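 note: 0% = enzyme with DMSO and 100% = no enzyme wells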
Target sequence (Q9P0U3 419-644 limits assumed): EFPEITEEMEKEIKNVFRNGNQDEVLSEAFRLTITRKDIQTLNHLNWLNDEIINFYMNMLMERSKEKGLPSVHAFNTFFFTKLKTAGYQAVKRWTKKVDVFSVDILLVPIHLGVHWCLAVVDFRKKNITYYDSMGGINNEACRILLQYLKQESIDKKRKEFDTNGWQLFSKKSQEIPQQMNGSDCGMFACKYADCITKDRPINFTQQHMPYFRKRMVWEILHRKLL
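Test system: hSENP1 catalytic domain, recombinant; Amount: 20 pM final SENP1 enzyme; Medium: Tris pH 8 buffer plus EDTA, NaCl, BME, BSA, NP40, catalase; Schedule: 50 min enzyme reaction, room temperature, light-protected; Technique: FRET fluorescence in CFP and YFP emission channels; Controls: no-enzyme wells low, DMSO-plus-enzyme wells high control.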
GAA850 FXN act: activators of GAA850 frataxin (FXN) promoter. activation, % at 6 µM. actives 0.56% (n = 360,000). HEK293 lucGAA850 FXN promoter luciferase reporter, 24 h; percent of 10 µM SAHA response;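 active = activation above the average of all compounds screened plus 3 SD, cutoff fixed separately per campaign, cut at about 7.5% in these data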;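 note: 0% = DMSO wells and 100% = 10 µM SAHA wells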
PfM18AAP inh-2: confirmation of Plasmodium falciparum M18 aspartyl aminopeptidase inhibitors | recombinant PfM18AAP, H-Glu-NHMec fluorogenic cleavage | shares compounds with PfM18AAP inh-1 | inhibition, % at 7.35 µM | actives 28% (n = 2,400);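 active = mean inhibition over replicate wells above the hit cutoff set for the earlier primary screen, cut at about 29% in these data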;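 note: 0% = median of test compound wells and 100% = 2 mM ZnCl2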
CTSL1 counter-2: counter-screen for PFM18AAP inhibitors: confirmation of human cathepsin L inhibitors; purified cathepsin L1, Z-Leu-Arg-MCA fluorescence; 2,400 tested, under 10 active; shares compounds with PfM18AAP inh-1; AID 2178; inhibition, % at 5.96 µM;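 active = average inhibition across replicates above the hit cutoff set in the earlier primary screen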;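 note: 0% = median of test compound wells and 100% = Z-Phe-Ala-diazomethylketone 1 µM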
Target sequence (P07711 whole entry, looked up): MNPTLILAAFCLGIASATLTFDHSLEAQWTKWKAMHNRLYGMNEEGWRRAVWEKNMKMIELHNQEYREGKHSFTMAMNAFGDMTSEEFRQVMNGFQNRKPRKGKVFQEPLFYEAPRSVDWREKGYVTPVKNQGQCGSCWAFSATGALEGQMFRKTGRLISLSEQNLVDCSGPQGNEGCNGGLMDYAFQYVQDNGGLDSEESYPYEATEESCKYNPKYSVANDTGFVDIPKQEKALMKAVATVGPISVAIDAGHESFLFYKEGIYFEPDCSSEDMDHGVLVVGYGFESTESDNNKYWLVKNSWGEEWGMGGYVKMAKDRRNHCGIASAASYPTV
Active calls of the source: *.

For O=C(N/N=C/c1c(F)cccc1Cl)C(=O)N1CCCCCC1 the results were CTSL1 counter-1 -2, HDAC3 inhib -3, PfM18AAP inh-1 1, AHR act -1, SENP1 FRET inh 2 and GAA850 FXN act 2.
Screening CN(C)c1ccc(/C=N/Nc2ccc(-n3ccnc3)nn2)cc1 returned CTSL1 counter-1 6, HDAC3 inhib 3, PfM18AAP inh-1 34*, AHR act 21, SENP1 FRET inh 3, GAA850 FXN act 3, PfM18AAP inh-2 -39 and CTSL1 counter-2 8.
`O=C(O)c1ccc(NC(=O)c2ccccc2NC(=O)c2ccccc2Cl)cc1` gave CTSL1 counter-1 0, HDAC3 inhib 6, PfM18AAP inh-1 4, AHR act 0, SENP1 FRET inh -4 and GAA850 FXN act 1.
For Cc1nc2ccccn2c1-c1csc(Nc2cccc(O)c2)n1 the results were PfM18AAP inh-1 38*, SENP1 FRET inh -5, GAA850 FXN act -2, PfM18AAP inh-2 23 and CTSL1 counter-2 5.
CC(C)(C)c1ccc(-c2nc(O)c(CC(=O)O)s2)cc1 was read as CTSL1 counter-1 -1, HDAC3 inhib 5, PfM18AAP inh-1 0 and AHR act -2.
For O=[N+]([O-])c1cc(/C=N/Nc2nc(N3CCCCC3)nc(N3CCCCC3)n2)ccc1O the results were CTSL1 counter-1 -1, HDAC3 inhib 9, PfM18AAP inh-1 3, AHR act 0, SENP1 FRET inh 2 and GAA850 FXN act 4.
Nc1nc(=O)n(C2CCC(CO)O2)cc1F (centres undefined) was read as SENP1 FRET inh 1.
Screening Nc1nc2ccccc2n1C(=O)c1ccccc1 returned CTSL1 counter-1 -1, HDAC3 inhib inconclusive, PfM18AAP inh-1 3, AHR act 10, SENP1 FRET inh -1 and GAA850 FXN act -1.
For CCOc1ccc(NC(=O)COc2ccc(-n3cnnn3)cc2)cc1 the results were HDAC3 inhib -2, AHR act -1, SENP1 FRET inh 1 and GAA850 FXN act 1.
O=C(CSc1ncn[nH]1)Nc1nc(-c2ccccc2)cs1 was read as CTSL1 counter-1 4, HDAC3 inhib 1, PfM18AAP inh-1 40*, AHR act 10, SENP1 FRET inh 0, GAA850 FXN act -2, PfM18AAP inh-2 46* and CTSL1 counter-2 -1.
`O=C(NCCNC(=O)c1ccco1)c1ccc(Cl)c(Cl)c1` gave CTSL1 counter-1 0, HDAC3 inhib 2, PfM18AAP inh-1 -3, AHR act 2, SENP1 FRET inh 0 and GAA850 FXN act 0.
For N#Cc1ccccc1Sc1ccccc1C(=O)NCC(c1ccco1)N1CCCCC1 (centres undefined) the results were HDAC3 inhib -2, AHR act 1, SENP1 FRET inh -118 and GAA850 FXN act -1.
Screening Cc1ccc(NC(=S)C2=C(O)c3sccc3N(C)S2(=O)=O)cc1 returned CTSL1 counter-1 7, HDAC3 inhib 10, PfM18AAP inh-1 49*, AHR act 4, SENP1 FRET inh -39, GAA850 FXN act -1, PfM18AAP inh-2 -32 and CTSL1 counter-2 5.
Screening CC(C)CC1C(=O)N(Cc2cn(CCC3OCCO3)nn2)CCS(=O)(=O)N1Cc1ccc(-c2ccc(Cl)c(Cl)c2)cc1 (centres undefined) returned SENP1 FRET inh 0 and GAA850 FXN act 0.
`COCCN(CCOC)Cc1c(O)ccc2c1O/C(=C\c1ccco1)C2=O` gave CTSL1 counter-1 1, HDAC3 inhib -2, PfM18AAP inh-1 38*, AHR act 0, SENP1 FRET inh -23, GAA850 FXN act -1, PfM18AAP inh-2 -41 and CTSL1 counter-2 0.
For COc1cc(/C=N/N2C(=O)CSC2=S)ccc1O the results were CTSL1 counter-1 11, HDAC3 inhib 0, PfM18AAP inh-1 33*, AHR act 15, SENP1 FRET inh 2, GAA850 FXN act -1, PfM18AAP inh-2 10 and CTSL1 counter-2 -1.
`CCCCn1c(=NC(=O)c2ccco2)c(C(=O)OCC)cc2c(=O)n3ccccc3nc21` gave CTSL1 counter-1 0, HDAC3 inhib -256, PfM18AAP inh-1 27, AHR act 3, SENP1 FRET inh -16 and GAA850 FXN act 5.
CC1=C(C(=O)OC(C)C)C2(O)C(=O)c3ccccc3C2(O)N1 (centres undefined) was read as CTSL1 counter-1 -1, HDAC3 inhib 4, PfM18AAP inh-1 -6, AHR act 6, SENP1 FRET inh 3 and GAA850 FXN act 2.
`Cc1cc(C)c2c(=O)n(CC(=O)N3CCC(N4CCCCC4)CC3)sc2n1` gave CTSL1 counter-1 2, HDAC3 inhib 19, PfM18AAP inh-1 43*, AHR act -2, SENP1 FRET inh 0, GAA850 FXN act 0, PfM18AAP inh-2 2 and CTSL1 counter-2 4.
Screening O=C(N/N=C/c1ccc2ncccc2c1)c1cc(-c2cccs2)nc2ccccc12 returned CTSL1 counter-1 1, HDAC3 inhib 1, PfM18AAP inh-1 -7, AHR act 10, SENP1 FRET inh -5 and GAA850 FXN act -4.
For COc1ccc(NC(=O)Nc2ccc3c(c2)C(=O)N([C@H](C)CO)C[C@@H](C)[C@@H](CN(C)C(=O)C2CCCCC2)OCCCC[C@H](C)O3)cc1 the results were SENP1 FRET inh 1 and GAA850 FXN act -1.
COC(=O)N/N=C/c1cn(Cc2ccc(F)cc2)c2ccccc12 was read as CTSL1 counter-1 2, HDAC3 inhib 7, PfM18AAP inh-1 3, AHR act 26, SENP1 FRET inh -1 and GAA850 FXN act -1.
`CSc1ccc(C(=S)N2CCN(C(c3ccccc3)c3ccccc3)CC2)cc1` gave CTSL1 counter-1 3, HDAC3 inhib -2, PfM18AAP inh-1 41*, AHR act 2, SENP1 FRET inh 1, GAA850 FXN act 2, PfM18AAP inh-2 -5 and CTSL1 counter-2 -1.
For O=C(CSc1nc2[nH]ncc2c(=O)[nH]1)N1CCCCC1 the results were CTSL1 counter-1 -1, HDAC3 inhib 0, PfM18AAP inh-1 34*, AHR act 0, SENP1 FRET inh 4, GAA850 FXN act 1, PfM18AAP inh-2 -23 and CTSL1 counter-2 0.
For COc1cccc(C(NC(C)=O)c2nc(-c3cccc(C(C)C)c3)cs2)c1 (centres undefined) the results were SENP1 FRET inh 0 and GAA850 FXN act -1.
Cn1c(N)c(C(=O)N/N=C/c2ccccc2)sc1=S was read as CTSL1 counter-1 5, HDAC3 inhib 1, PfM18AAP inh-1 34*, AHR act 101*, SENP1 FRET inh -22, GAA850 FXN act 0, PfM18AAP inh-2 -35 and CTSL1 counter-2 2.
